The source made the active and inactive calls. The calls are words filed in the database; no cut-off is given here.
Experiments:
Format in all cases: functional
[1] = Antioxidant activity assessed as copper ion radical scavenging activity at 2 uM
How it was run: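 Cu(II)-reducing test: compound in distilled water mixed 40:160 with 0.5 mM CuCl2 plus 0.75 mM neocuproine in 10 mM phosphate buffer, pH 7.4. Absorbance read at 454 nm for 1 h. Reduced Cu(I) concentration measured at 2 μM compound.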

[2] = Antioxidant activity assessed as peroxyl radical scavenging activity at 1 to 2 uM by ORAC assay
How it was run: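 ORAC peroxyl-radical assay at 1.0 and 2.0 μM. Fluorescein is the radical target and 20 mM AAPH the generator. Fluorescence recorded every 2 min after AAPH, relative to the initial reading. Net area under the decay curve versus blank, expressed as μM Trolox equivalents against freshly prepared Trolox standard.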

[3] = Metal chelating activity of the compound at 1 to 2 uM
How it was run: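 Chelation: compound mixed 1:1 with CuSO4, then calcein added. Fluorescence read at excitation 485 nm and emission 535 nm, compared with calcein-only control. Tested at 1 and 2 μM; mean ± S.D.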

| SMILES | Activity [1] | Activity [2] | Activity [3] |
| --- | --- | --- | --- |
| Oc1cc(O)c2c(c1)O[C@H](c1ccc(O)c(O)c1)[C@H](O)C2 | Active | Active | inactive |
| O=c1cc(-c2ccc(O[C@@H]3O[C@H](CO)[C@@H](O)[C@H](O)[C@H]3O)cc2)oc2cc(O)c([C@@H]3O[C@H](CO)[C@@H](O)[C@H](O)[C@H]3O)c(O)c12 | inactive | – | inactive |
| CC[C@H](CC[C@@H](C)[C@H]1CC[C@H]2[C@@H]3CC=C4C[C@@H](O)CC[C@]4(C)[C@H]3CC[C@]12C)C(C)C | inactive | inactive | inactive |
| CC1=CC(=O)CC(C)(C)[C@H]1/C=C/[C@@H](C)O[C@@H]1O[C@H](CO[C@@H]2O[C@@H](CO)[C@H](O)[C@H]2O)[C@@H](O)[C@H](O)[C@H]1O | inactive | inactive | inactive |
| O=c1cc(-c2ccc(O)c(O)c2)oc2cc(O)c([C@@H]3O[C@H](CO)[C@@H](O)[C@H](O)[C@H]3O)c(O)c12 | Active | Active | inactive |
| C[C@H](O)/C=C/[C@@]1(O)C(C)(C)C[C@H](O)C[C@@]1(C)O | inactive | inactive | inactive |
| COc1cc(/C=C/CO)cc(OC)c1O[C@@H]1O[C@H](CO)[C@@H](O)[C@H](O)[C@H]1O | inactive | inactive | inactive |
| C[C@H](/C=C/[C@]1(O)C(C)(C)C[C@@H](O)C[C@]1(C)O)O[C@H]1O[C@@H](CO)[C@H](O)[C@@H](O)[C@@H]1O | inactive | inactive | inactive |
| CC[C@H](CC[C@@H](C)[C@H]1CC[C@H]2[C@@H]3CC=C4C[C@@H](O[C@@H]5O[C@H](CO)[C@@H](O)[C@H](O)[C@H]5O)CC[C@]4(C)[C@H]3CC[C@]12C)C(C)C | inactive | inactive | inactive |
| C[C@@H]1C[C@H](O)CC(C)(C)[C@@]1(O)CC[C@H](C)O[C@H]1O[C@@H](CO)[C@H](O)[C@@H](O)[C@@H]1O | inactive | inactive | inactive |
| O=c1cc(-c2ccc(O)cc2)oc2cc(O)c([C@@H]3O[C@H](CO)[C@@H](O)[C@H](O)[C@H]3O)c(O)c12 | inactive | – | inactive |
| O=c1cc(-c2ccc(O)cc2)oc2c([C@@H]3O[C@H](CO)[C@@H](O)[C@H](O)[C@H]3O[C@H]3OC[C@@](O)(CO)[C@@H]3O)c(O)cc(O)c12 | inactive | – | inactive |
| Oc1cc(O)c2c(c1)O[C@H](c1ccc(O)c(O)c1)[C@@H](O)C2 | Active | Active | inactive |
| CCCCCCCCCCCCCCCCCC(=O)OC[C@H]1O[C@@H](O[C@H]2CC[C@@]3(C)C(=CC[C@H]4[C@@H]5CC[C@H]([C@H](C)CC[C@@H](CC)C(C)C)[C@@]5(C)CC[C@@H]43)C2)[C@H](O)[C@@H](O)[C@@H]1O | inactive | inactive | inactive |

Reference: ChEMBL document CHEMBL1641480, “Antioxidant activity of a new C-glycosylflavone from the leaves of Ficus microcarpa” (Bioorg Med Chem Lett, 2011)
